From ChEMBL document CHEMBL3272287, “Synthesis and biological activity of new 2-substituted analogs of fluphenazine” (1976)

Key:
Assay type in all cases: functional
Mus musculus [1] = test: Cataleptogenic potency in iv dosed albino mouse assessed as reversal of imposed position administered 4 doses at quarter log intervals measured 60 to 180 mins post dose
Outline: (§1)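 Male albino mice (20–25 g), six per dose, given intravenous aqueous solutions (PEG 200 for one analog). Distilled water served as the negative control. About four doses were spaced at quarter-log intervals, chosen from a preliminary gross observation screen. At 60, 120 and 180 min, mice were placed with forepaws elevated 5 cm and each forepaw was scored, maximum 3. Three observers scored the mice. CD50 came from probit analysis, with doses as free base. Relative potency was calculated against fluphenazine as 1.0.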

Mus musculus [2] = test: Cataleptogenic potency in iv dosed albino mouse assessed as reversal of imposed position administered 4 doses at quarter log intervals measured 60 to 180 mins post dose relative to fluphenazine; outline: as §1
Rattus norvegicus [3] = test: Cataleptogenic potency in im dosed albino rat assessed as reversal of imposed position administered 4 doses at quarter log intervals measured 60 to 180 mins post dose
Outline: (§2)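 Male albino rats (about 180 g average), groups of six, each given a single intramuscular injection into the gastrocnemius, about 0.1 ml/kg. Saline-injected controls. One observer scored forepaw-elevation catalepsy. CD50 was the dose giving 50% of the maximum catalepsy score (9 of 18 points), estimated by probit analysis. Doses were expressed as free base. Relative potency was calculated against fluphenazine as 1.0.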

Rattus norvegicus [4] = test: Cataleptogenic potency in im dosed albino rat assessed as reversal of imposed position administered 4 doses at quarter log intervals measured 60 to 180 mins post dose relative to fluphenazine; outline: as §2

Row | Structure (SMILES) | ED50 (Mus musculus [1]) [µmol/kg] | Ratio (Mus musculus [2]) | ED50 (Rattus norvegicus [3]) [µmol/kg] | Ratio (Rattus norvegicus [4])
1 | O=[N+]([O-])c1ccc2c(c1)N(CCCN1CCN(CCO)CC1)c1ccccc1S2 | 2.2 | 0.92 | 0.17 | 3.2
2 | N#CC(C#N)=Cc1ccc2c(c1)N(CCCN1CCN(CCO)CC1)c1ccccc1S2 | 28 | 0.078 | – | –
3 | O=[N+]([O-])/C=C/c1ccc2c(c1)N(CCCN1CCN(CCO)CC1)c1ccccc1S2 | > 57 | <0.011 | – | –
4 | N#Cc1ccc2c(c1)N(CCCN1CCN(CCO)CC1)c1ccccc1S2 | 0.41 | 0.7 | 0.61 | 0.65
5 | OCCN1CCN(CCCN2c3ccccc3Sc3ccc(C(F)(F)F)cc32)CC1 [FLUPHENAZINE] | 0.29 | – | 0.39 | –
